Among the data in PubChem BioAssay AID449754 (Broad Institute, 2010) are AC50 values, retold here.

Records with an inconclusive call do not appear. Activity calls are given as the source filed them.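 The calls were made as follows: active = compounds whose fitted caspase activation AC50 is no more than tenfold above the top tested dose; inconclusive = flat fit with 30 to 70% activity, or a failed fit; inactive = the rest.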

The subject of the experiment is MEF Bax/Bak KO A1-BIM, caspase-Glo luminescence, 3 h. Briefly: caspase activation in Bax/Bak-deficient MEFs, dose response, counter-screen for A1 inhibitor project, cell-based, Bax-Bak knockout MEF, A1-2A-BIM, luminescence (AID 449754).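 Also: counterscreen where caspase activation signals off-target toxicity not A1 inhibition.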 Summed up:
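Material: Bax/Bak-knockout mouse embryonic fibroblasts expressing A1-2A-BIM; Quantity: 2500 cells per well, seeded one day before compound; Buffer or medium: RPMI-1640 growth medium with 10% FBS; Doses: 100 nL pinned compound per well; Times: 3 h compound at 37 °C, 1 h detection at RT; Signal: CaspaseGlo luminescence; Evaluation: caspase activity from luminescent signal.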
On the technique in general: Counterscreens check selectivity or assay interference.
The term AC50 denotes the concentration giving half of the maximal activity seen. Consider `N#C/C(=C\c1ccc(OCc2ccccc2)cc1)C(=O)Nc1nc2c(s1)CCN(Cc1ccccc1)C2`, for which the AC50 is > 35 µM (inactive). The result for `CCc1nnc(NC(=O)CSc2nc(-c3ccccc3)cc(-c3ccc(F)cc3)c2C#N)s1` reads 35.8 µM; that for `CCN(C(=O)CCN1C(=O)c2ccccc2S1(=O)=O)c1ccccc1`, > 35 µM (inactive); that for `O=C1/C(=C/c2ccc(N3CCOCC3)o2)SC(=Nc2ccccc2)N1CCc1c[nH]c2ccccc12`, 6.82 µM. Consider `CC1CCc2c(sc3nc(C(C)(C)C)nc(N4CCN(C(=O)CCl)CC4)c23)C1` (stereo unspecified), for which the AC50 is 12.3 µM. The result for `O=C(NCCc1ccccc1)C(c1cccs1)N(C(=O)CCl)c1ccc(Cl)cc1` (stereo unspecified) reads 6.03 µM. The result for `Cc1ccc(C#N)c(SCC(=O)Nc2nccs2)n1` reads > 35 µM (inactive). The result for `CCOC(=O)c1c(C)oc2c1c(CN1CCN(C(=O)OCC)CC1)c(O)c1ccccc12` reads 13 µM. `O=C(Nc1ccc([N+](=O)[O-])cc1)c1nc[nH]c1C(=O)NC1CCCCC1`: the AC50 was > 35 µM (inactive).

Turning to `CCc1ccc2nc(N(CCCN(C)C)C(=O)c3ccc(S(=O)(=O)N4CCc5ccccc5C4)cc3)sc2c1`, the AC50 is > 35 µM (inactive). The result for `c1ccc(-c2sc3ccccc3c2-c2ccc(OCCN3CCCC3)cc2)cc1` reads 33 µM; that for `CCc1nnc(NC(=O)c2nc(S(=O)(=O)Cc3ccccc3)ncc2Cl)s1`, > 35 µM (inactive); that for `COc1cc(/C=C(/C#N)c2nc3ccccc3[nH]2)ccc1OCC(=O)Nc1ccccc1C(C)C`, > 35 µM (inactive). `CCC(Sc1nc2cc3c(cc2c(=O)n1Cc1ccco1)OCO3)C(=O)Nc1cccc(OC)c1` (stereo unspecified): the AC50 was > 35 µM (inactive). For `COc1ccc(-c2nc(NC(=O)c3n[nH]c(=O)c4ccccc34)sc2C)cc1`, the AC50 was > 35 µM (inactive). The result for `COc1ccc(C(=O)/C=C/C(=O)N(CC(=O)NC2CCCCC2)Cc2cccs2)c(O)c1` reads > 35 µM (inactive); that for `O=[N+]([O-])/C=C/c1cn(Cc2ccc(Cl)cc2)c2ccccc12`, 20.7 µM; that for `COc1ccc(OC)c(NC(=O)c2cc(-c3cc(C)ccc3O)n[nH]2)c1`, > 35 µM (inactive). The value for `COc1ccc(S(=O)(=O)N2CC(O)CC2C(=O)OCC(=O)Nc2ccc(Cl)cn2)cc1` (stereo unspecified) was > 35 µM (inactive); that for `COCc1cc(C)nc(SCC(=O)Nc2nc(C)cs2)c1C#N` was > 35 µM (inactive). The result for `O=C(NCc1ccccc1Br)c1cccc2c1C(=O)c1ccc(-c3ccc(OC(F)(F)F)cc3)cc1S2(=O)=O` reads > 35 µM (inactive). For the molecule `COc1cc2c(-c3ccccc3)c(C)oc2cc1/C=N/NC(N)=S`, the AC50 is > 35 µM (inactive). As for `CC(=O)Nc1ccc(NC(=O)C(C)OC(=O)/C=C/c2cn(-c3ccccc3)nc2-c2cccnc2)cc1` (stereo unspecified), the concentration at half-maximal activity (AC50) was 18.4 µM. Turning to `COc1cc(NC(=O)c2cccs2)ccc1NC(=O)c1cc2ccccc2o1`, the AC50 was > 35 µM (inactive).

Take `CCOC(=O)CSC1=N/C(=C/c2ccc(-n3cncn3)cc2)C(=O)N1C(C)=O`: the AC50 was > 35 µM (inactive). With `CCCCN1C(=O)/C(=C2/Sc3ccccc3N2C)S/C1=N\c1ncn[nH]1`, the AC50 is > 35 µM (inactive).
